One molecule from ChEMBL document CHEMBL5104102, “Discovery of FtsZ inhibitors by virtual screening as antibacterial agents and study of the inhibition mechanism” (RSC Med Chem, 2022) can be followed below.

≈ marks a conversion by molar mass, not a printed value. Calls of active or inactive are those of the source. The calls are words filed in the database; no cut-off is given here.

In assay [1] the test system is Staphylococcus aureus. Briefly: Antibacterial activity against methicillin-resistant Staphylococcus aureus ATCC 33592 assessed as inhibition of bacterial growth incubated for 18 hrs by CLSI protocol based two fold serial dilution method. In kind it is functional. In a few lines:
(§1)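 CAMHB culture grown overnight at 37 °C with shaking at 250 rpm, diluted 10-fold, and grown 2 h. Inoculum set to 5 × 10^6 CFU mL−1 by A600. Compounds in DMSO were serially diluted two-fold, with 1% DMSO per well. Read at A600 after 18 h at 37 °C. MIC is the lowest concentration giving A600 < 0.1. Run in duplicate.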

Assay [2] relates to Staphylococcus aureus. Briefly: Synergistic antibacterial activity against methicillin-resistant Staphylococcus aureus BAA 41 assessed as FICI incubated for 18 hrs in presence of methicillin by checkerboard assay. In kind it is functional. In a few lines: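 Checkerboard: test compound serially diluted two-fold across the plate and methicillin serially diluted down it. Bacteria added at 5 × 10^5 CFU mL−1. Incubated at 37 °C for 16–24 h, then growth read at A600. Untreated-cell columns included. FICI calculated from the combination MICs.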

The target in assay [3] is T1, Cell division protein FtsZ (Staphylococcus aureus) (UniProt P0A031).
T1 sequence (whole entry): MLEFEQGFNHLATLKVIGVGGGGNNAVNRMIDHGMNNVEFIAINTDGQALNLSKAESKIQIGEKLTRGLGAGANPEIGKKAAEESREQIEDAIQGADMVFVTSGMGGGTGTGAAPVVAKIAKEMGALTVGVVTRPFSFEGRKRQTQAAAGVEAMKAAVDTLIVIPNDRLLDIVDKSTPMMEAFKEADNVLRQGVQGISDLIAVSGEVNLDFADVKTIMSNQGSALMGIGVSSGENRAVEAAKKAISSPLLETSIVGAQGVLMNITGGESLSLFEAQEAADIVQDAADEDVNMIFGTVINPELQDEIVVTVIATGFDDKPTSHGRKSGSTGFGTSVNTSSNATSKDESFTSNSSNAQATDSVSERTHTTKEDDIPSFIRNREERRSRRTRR
Put plainly: Inhibition of Staphylococcus aureus FtsZ polymerization assessed as increase in GTPase activity at 5 to 20 ug/ml incubated for 40 mins in presence of GTP by malachite green phosphate assay. The following applies: dose 5-20 µg/ml, DDE = dose-dependent effect. The method in brief:
(§2)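 Purified S. aureus FtsZ (3 μM) was preincubated with serially diluted compound in 50 mM MOPS pH 6.5 for 30 min at room temperature; 1% DMSO served as control. MgCl2 (5 mM) and KCl (200 mM) were added, and the reaction was started with 250 μM GTP for 10 min at 37 °C. Malachite green reagent was then developed 30 min at 37 °C, and released phosphate was read at A600.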

Assay [4] has as its system Staphylococcus aureus. Put plainly: Bactericidal activity against methicillin-resistant Staphylococcus aureus BAA 41 assessed as inhibition of bacterial growth at 2 ug/ml incubated for 24 hrs by time-kill assay. In kind it is functional, organism-based. The following applies: dose 2.0 µg/ml. The method in brief:
(§3)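 Time-kill: 3 mL culture at 5 × 10^5 CFU mL−1 exposed to compound at several concentrations or to 1% DMSO control at 37 °C with shaking at 250 rpm, over 24 h. 100 μL samples taken at intervals, diluted as needed, and spread on agar. Colonies counted after 24 h at 37 °C.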

Assay [5] deals with Staphylococcus aureus. Put plainly: Antibacterial activity against methicillin-resistant Staphylococcus aureus ATCC 33591 assessed as inhibition of bacterial growth incubated for 18 hrs by CLSI protocol based two fold serial dilution method. In kind it is functional. The method in brief: as §1
The subject of assay [6] is Staphylococcus aureus. Put plainly: Bactericidal activity against methicillin-resistant Staphylococcus aureus BAA 41 assessed as inhibition of bacterial growth at 4 ug/ml incubated for 24 hrs by time-kill assay. In kind it is functional. The following applies: dose 4 µg/ml. In a few lines: as §3
The target in assay [7] is T1, Cell division protein FtsZ (Staphylococcus aureus). Briefly: Inhibition of Staphylococcus aureus FtsZ polymerization assessed as increase in GTPase activity at 1 ug/ml incubated for 40 mins in presence of GTP by malachite green phosphate assay. The note with it: dose 1.0 µg/ml. In a few lines:
as §2

The next assay deals with Bacillus subtilis. Briefly: Antibacterial activity against Bacillus subtilis 168 assessed as cell length at 0.5 ug/ml incubated for 4 hrs by phase-contrast microscopy. In kind it is functional. The note with it: dose 0.5 µg/ml. The method in brief: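 B. subtilis 168 overnight culture was diluted tenfold into fresh medium and grown 2 h. It was then adjusted to A600 = 0.01, given compound, and incubated 4 h at 37 °C; 1% (v/v) DMSO was the control. Cells were harvested, resuspended in LB, mounted on 1.2% agarose pads and imaged by phase contrast. Lengths of 100 cells per condition were measured to give length distributions and averages.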

A further assay has as its system Escherichia coli. Briefly: Synergistic antibacterial activity against Escherichia coli 25922 assessed as inhibition of bacterial growth incubated for 18 hrs in presence of PMBN by checkerboard assay. In kind it is functional. In a few lines: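 E. coli ATCC 25922 was tested in MHB by the broth microdilution format with two-fold serial compound dilutions. Polymyxin B nonapeptide was added to each well at 20 μg mL−1 final before adding bacteria at 5 × 10^5 CFU mL−1. Growth was read by A600.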

The subject of assay [8] is Staphylococcus aureus. Put plainly: Bactericidal activity against methicillin-resistant Staphylococcus aureus BAA 41 assessed as inhibition of bacterial growth at 8 ug/ml incubated for 24 hrs by time-kill assay. The note with it: dose 8 µg/ml. In kind it is functional. In a few lines:
as §3

Assay [9] concerns Staphylococcus aureus. Briefly: Bactericidal activity against methicillin-resistant Staphylococcus aureus BAA 41 assessed as inhibition of bacterial growth incubated for 24 hrs by time-kill assay. In kind it is functional. In a few lines: as §3
In assay [10] the test system is Staphylococcus aureus. Put plainly: Antibacterial activity against methicillin-resistant Staphylococcus aureus ATCC 43300 assessed as inhibition of bacterial growth incubated for 18 hrs by CLSI protocol based two fold serial dilution method. In kind it is functional. In a few lines:
as §1

Assay [11] addresses T2, Cell division protein FtsZ (Bacillus subtilis (strain 168)) (UniProt P17865).
T2 sequence (whole entry): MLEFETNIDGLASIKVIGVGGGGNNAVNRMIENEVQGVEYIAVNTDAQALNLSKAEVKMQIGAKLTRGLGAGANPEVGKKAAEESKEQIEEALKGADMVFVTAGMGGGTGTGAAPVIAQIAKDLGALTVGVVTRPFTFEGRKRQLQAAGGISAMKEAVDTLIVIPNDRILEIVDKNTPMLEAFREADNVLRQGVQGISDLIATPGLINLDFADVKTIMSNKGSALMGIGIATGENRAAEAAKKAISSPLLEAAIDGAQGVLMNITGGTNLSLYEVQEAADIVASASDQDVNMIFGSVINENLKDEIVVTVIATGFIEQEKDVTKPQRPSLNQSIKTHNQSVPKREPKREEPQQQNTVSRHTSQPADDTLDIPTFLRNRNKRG
Briefly: Inhibition of GFP-tagged FtsZ in Bacillus subtilis 168 assessed as inhibition of z-ring formation at 0.125 ug/ml incubated for 4 hrs by FM 5-96 dye based super-resolution microscopy. The note with it: dose 0.125 µg/ml. In a few lines: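 B. subtilis 168 carried an IPTG-inducible FtsZ-GFP plasmid and was grown overnight at 37 °C in LB with 30 μg mL−1 chloramphenicol. It was back-diluted to A600 = 0.01, induced with 40 μM IPTG, and treated with compound for 4 h at 37 °C with shaking. Cells were pelleted, resuspended in PBS and mounted on agarose pads. Membranes were stained with FM 5-96, and FtsZ-GFP localization was imaged by super-resolution microscopy (N-SIM).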

`NC(=O)c1c(F)ccc(OCc2nc3cc(Cl)cnc3s2)c1F`: the minimal inhibitory concentration (MIC) turned out to be 2 µg/mL (≈ 5.62 µM) in the assay with Staphylococcus aureus [1], 1 µg/mL (≈ 2.81 µM) in the assay on Staphylococcus aureus [5], 32 µg/mL in the assay with Escherichia coli and 1 µg/mL (≈ 2.81 µM) in the assay on Staphylococcus aureus [10]. Also, the “fractional inhibitory concentration index (FICI)” value with Staphylococcus aureus [2] is 0.52. For the same molecule, the inhibition result in assay [3] was “Dde”; in assay [7], 105%. In the assay with Staphylococcus aureus [4], the result was Active. Besides, the Activity in the assay with Staphylococcus aureus [6] turned out to be 0 log10CFU/ml; in the assay on Bacillus subtilis it was 135.8 um; in the assay with Staphylococcus aureus [8], 0 log10CFU/ml. Besides, the MBC with Staphylococcus aureus [9] came out at 2 µg/mL (≈ 5.62 µM). Besides, the inhibition result in assay [11] is “Active”.
